LANA-H2A inh = blocks KSHV LANA binding to histone H2A/H2B; Q9QR71; cell-free LANA-H2A/H2B peptide, fluorescence polarization; inhibition, % (no concentration beside the values); actives 0.6% (n = 320,000); AID 2629; in the data active = inhibition mostly above about 10%, no sharp cut-off; inactive = mostly below about 6.7%
AI-2 QS mod = Vibrio harveyi AI-2 quorum sensing modulation; Vibrio harveyi JMH597 AI-2 luminescence/OD600 ratio, 9 h; stronger effect = lower value; strain lacks LuxN and CqsS sensors; 0 = neutral-control median; activity change, % at 7.5 µM; AID 2094; actives 0.4% (n = 300,000); in the data active = activity change below about -75%, passing the limit was not always enough;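 also: luminescence divided by OD600 gain over 9 h not by final OD600 alone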
Bfl-1 A1 inh = inhibitors of the anti-apoptotic protein A1, read as caspase activation; caspase activation, % (test concentration not listed); AID 2462; actives 0.066% (n = 330,000); MEF A1-2A-BIM cells, Caspase-Glo 3/7 luminescence, 3 h; percent of clofoctol response, vehicle zero;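 active = over half of replicate activation scores above 10%, or exactly half above 10 with the replicate mean above 10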
HDAC3 inhib = inhibitors of human histone deacetylase 3. O15379. recombinant HDAC3, fluorogenic peptide/trypsin coupled, fluorescence. inhibition, % at 8.3 µM. actives 0.15% (n = 320,000); in the data active = inhibition above about 26%, passing the limit was not always enough
ATG4B inh = ATG4B (human) cysteine protease inhibition; Q9Y4P1; ATG4B cleavage of LC3-PLA2, NBD-HPC fluorescence, 1 h; inhibition, % at 8.33 µM; actives 0.51% (n = 340,000); in the data active = inhibition above about 40%
HKDC1 inhibitor = HKDC1 (human) hexokinase inhibition. recombinant HKDC1, G6PDH/diaphorase resazurin coupled fluorescence. inhibition, % at 20 µM. actives 0.16% (n = 340,000). AID 493160;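 active = inhibition above about 35% when tested at 20 µM, limit read from the data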;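 also: plate controls were DMSO wells with enzyme for no effect and DMSO wells lacking enzyme for full effect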
Target sequence (Q2TB90 whole entry, looked up): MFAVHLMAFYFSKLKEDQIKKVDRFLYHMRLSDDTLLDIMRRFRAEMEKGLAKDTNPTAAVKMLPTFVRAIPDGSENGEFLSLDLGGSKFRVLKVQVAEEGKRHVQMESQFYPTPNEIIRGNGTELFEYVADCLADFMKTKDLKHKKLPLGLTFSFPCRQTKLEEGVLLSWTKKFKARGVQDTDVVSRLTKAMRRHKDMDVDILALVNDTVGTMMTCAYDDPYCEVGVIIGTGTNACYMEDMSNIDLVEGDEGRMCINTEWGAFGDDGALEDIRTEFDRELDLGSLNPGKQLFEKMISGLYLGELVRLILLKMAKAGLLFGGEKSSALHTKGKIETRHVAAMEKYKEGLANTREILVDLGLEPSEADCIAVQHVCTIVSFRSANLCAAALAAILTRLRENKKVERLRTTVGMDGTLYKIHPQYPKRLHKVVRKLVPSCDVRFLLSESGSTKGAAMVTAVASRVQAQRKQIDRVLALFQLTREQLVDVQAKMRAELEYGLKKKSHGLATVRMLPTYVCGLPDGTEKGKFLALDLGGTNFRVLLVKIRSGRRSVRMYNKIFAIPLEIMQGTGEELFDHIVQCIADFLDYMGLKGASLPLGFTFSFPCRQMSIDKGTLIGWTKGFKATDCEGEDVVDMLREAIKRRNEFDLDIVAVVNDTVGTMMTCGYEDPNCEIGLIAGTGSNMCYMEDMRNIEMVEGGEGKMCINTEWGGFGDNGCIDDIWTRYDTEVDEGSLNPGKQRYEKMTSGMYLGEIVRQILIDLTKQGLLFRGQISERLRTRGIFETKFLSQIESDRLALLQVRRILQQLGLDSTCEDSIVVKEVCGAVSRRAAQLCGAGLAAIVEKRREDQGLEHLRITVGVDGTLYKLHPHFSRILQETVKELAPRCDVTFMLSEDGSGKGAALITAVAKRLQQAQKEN
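test system = in-house recombinant HK5 (HKDC1) enzyme | amount = HKDC1 at 5 µg/mL | control set = DMSO-enzyme wells negative, buffer-substituted wells positive | compound = one dose of 20 µM, 1% DMSO | schedule = reaction time 90 min, room temperature, protected from light | technique = resorufin fluorescence at 613 nm | reagent = glucose with 1 mM ATP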
The depositor's hits bear a star. Sampled rows, rich in hits. Any-hit rate of the full collection: about 1.8%.

Results for N#Cc1ccccc1/C=N/Nc1nc(-c2ccccc2)c2cc(Cl)ccc2n1 ?
LANA-H2A inh: 55*; AI-2 QS mod: 15; Bfl-1 A1 inh: -1; HDAC3 inhib: 0; ATG4B inh: -8; HKDC1 inhibitor: 0

Results for Cc1cccc(CS(=O)(=O)c2ncc(Cl)c(C(=O)Nc3nnc(C(C)C)s3)n2)c1 ?
LANA-H2A inh: -2; AI-2 QS mod: 9; Bfl-1 A1 inh: 8.1*; HDAC3 inhib: -4; ATG4B inh: 6; HKDC1 inhibitor: 11

Results for CC1(C)COC(c2cccn2Cc2ccc(F)cc2Cl)=N1 ?
LANA-H2A inh: -1; AI-2 QS mod: 14; Bfl-1 A1 inh: -1; HDAC3 inhib: 0; ATG4B inh: 2; HKDC1 inhibitor: -1

Results for CCOC(=O)COc1ccc(Br)cc1C1NC(=O)NC(C)=C1C(=O)NCc1ccccc1 (stereo not given) ?
LANA-H2A inh: 67*; AI-2 QS mod: 27; Bfl-1 A1 inh: 0; HDAC3 inhib: -6; ATG4B inh: -1; HKDC1 inhibitor: -4

How did CCN(Cc1ccccc1)C(=O)c1ccc(N(C)S(=O)(=O)c2ccc(C)cc2)cc1 do in these assays?
LANA-H2A inh: 2; AI-2 QS mod: 30; Bfl-1 A1 inh: 0; HDAC3 inhib: 4; ATG4B inh: 10; HKDC1 inhibitor: -3

How did Cc1ccc(C(=O)CSc2nnc(-c3cccnc3)n2N)cc1 do in these assays?
LANA-H2A inh: -1; AI-2 QS mod: 36; Bfl-1 A1 inh: 0; HDAC3 inhib: 5; ATG4B inh: 3; HKDC1 inhibitor: -6

Results for O=C(NCc1nnc(SCC(=O)N2CCCC2)o1)c1ccccc1 ?
LANA-H2A inh: 4; AI-2 QS mod: -8; Bfl-1 A1 inh: -1; HDAC3 inhib: -1; ATG4B inh: -1; HKDC1 inhibitor: -3

How did c1ccc(-c2csc(NC3CCCCC3)n2)cc1 do in these assays?
LANA-H2A inh: -4; Bfl-1 A1 inh: -5; HDAC3 inhib: 5; ATG4B inh: 15; HKDC1 inhibitor: -5

How did CCCCN([C@H](CO)C(C)C)S(=O)(=O)c1ccccc1Br do in these assays?
ATG4B inh: 0; HKDC1 inhibitor: 4

What do the screens show for `Cc1ccc(S(=O)(=O)c2nc(-c3ccccc3F)oc2N2CC(C)OC(C)C2)cc1` (stereo not given)?
LANA-H2A inh: 59*; AI-2 QS mod: 16; Bfl-1 A1 inh: 0; HDAC3 inhib: 5; ATG4B inh: 8; HKDC1 inhibitor: 0

How did Cc1ccn(CC(=O)N/N=C/c2cc([N+](=O)[O-])ccc2O)n1 do in these assays?
LANA-H2A inh: -3; AI-2 QS mod: -169*; Bfl-1 A1 inh: -3; HDAC3 inhib: 3; ATG4B inh: 5; HKDC1 inhibitor: -10

What do the screens show for `O=C1c2ccccc2C(=O)c2cc(N3CCCCC3)ccc21`?
ATG4B inh: 2; HKDC1 inhibitor: 6

How did Clc1ccc(OCc2nc(-c3ccncc3)no2)c(Cl)c1 do in these assays?
LANA-H2A inh: 5; AI-2 QS mod: 10; Bfl-1 A1 inh: -1; HDAC3 inhib: 7; ATG4B inh: -11; HKDC1 inhibitor: 1

Results for CCOC(=O)c1ccc(N2N=C(C)/C(=C/C=C/c3ccco3)C2=O)cc1 ?
LANA-H2A inh: -3; AI-2 QS mod: 7; Bfl-1 A1 inh: 0; HDAC3 inhib: -6; ATG4B inh: -4; HKDC1 inhibitor: -1

What do the screens show for `COc1ccc(-c2cc(C(=O)N3CCOCC3)c3cc(C)ccc3n2)cc1`?
LANA-H2A inh: 18*; AI-2 QS mod: 17; Bfl-1 A1 inh: 1; HDAC3 inhib: -82; ATG4B inh: -16; HKDC1 inhibitor: 0

Results for O=C(Nc1ccc(Cc2ccncc2)cc1)c1cccc([N+](=O)[O-])c1 ?
LANA-H2A inh: 0; AI-2 QS mod: 2; Bfl-1 A1 inh: 0; ATG4B inh: -6; HKDC1 inhibitor: -8

What do the screens show for `O=C(Cn1[nH]c(=O)c2ccccc2c1=O)OCC(=O)N1CCc2ccccc2C1`?
LANA-H2A inh: -3; AI-2 QS mod: 27; Bfl-1 A1 inh: 8.3*; HDAC3 inhib: 15; ATG4B inh: -3; HKDC1 inhibitor: 3

What do the screens show for `O=C(Nc1ccc(C(=O)NC2CCCCC2)cc1)c1cccnc1`?
LANA-H2A inh: 14*; AI-2 QS mod: -3; Bfl-1 A1 inh: 0; HDAC3 inhib: -3; ATG4B inh: 1; HKDC1 inhibitor: 0

What do the screens show for `Cc1ccc(C(=O)COC(=O)c2nc3nccc(C)n3n2)c(C)c1`?
LANA-H2A inh: 3; Bfl-1 A1 inh: 0; HDAC3 inhib: 6; ATG4B inh: -8; HKDC1 inhibitor: 5

How did CCCN(CCC)C(=O)c1cc([N+](=O)[O-])cc2c1-c1ccc([N+](=O)[O-])cc1C2=C(C#N)C#N do in these assays?
LANA-H2A inh: -2; AI-2 QS mod: 14; Bfl-1 A1 inh: 3; HDAC3 inhib: -2; ATG4B inh: -4; HKDC1 inhibitor: 41*

Results for COc1ccc(CNC2CCCc3ccccc32)cc1OC (stereo not given) ?
LANA-H2A inh: 31*; AI-2 QS mod: 39; Bfl-1 A1 inh: 1; HDAC3 inhib: -1; ATG4B inh: 11; HKDC1 inhibitor: 1

What do the screens show for `Cc1ccccc1CN(C)C(C)C(=O)Nc1ccccc1F` (stereo not given)?
LANA-H2A inh: -7; AI-2 QS mod: 1; Bfl-1 A1 inh: 0; HDAC3 inhib: 10; ATG4B inh: 4; HKDC1 inhibitor: -8

How did Cc1cc(-c2nn(-c3ccccc3F)cc2CN2CCN(c3ccncc3)CC2)c(C)s1 do in these assays?
LANA-H2A inh: -6; AI-2 QS mod: 2; Bfl-1 A1 inh: 1; HDAC3 inhib: 8; ATG4B inh: 20; HKDC1 inhibitor: -3

How did CCc1ccc(OCC(=O)N/N=C(\C)c2ccc(O)cc2O)cc1 do in these assays?
AI-2 QS mod: -78*; Bfl-1 A1 inh: -1; ATG4B inh: -3; HKDC1 inhibitor: -31

Results for Cc1ccc2c(c1C)NC(C(=O)O)C1CC=CC21 (stereo not given) ?
LANA-H2A inh: 27*; AI-2 QS mod: 25; Bfl-1 A1 inh: 0; HDAC3 inhib: inconclusive; ATG4B inh: 14; HKDC1 inhibitor: 38*

Results for COc1ccc(-c2nn(CCC(=O)O)cc2/C=N/NC(N)=S)cc1 ?
LANA-H2A inh: 19*; AI-2 QS mod: 1; Bfl-1 A1 inh: 1; ATG4B inh: -1; HKDC1 inhibitor: -5

What do the screens show for `CN(CC(=O)Nc1cccc(F)c1)C(=O)c1csc2c1CCCC2`?
LANA-H2A inh: -1; AI-2 QS mod: 1; Bfl-1 A1 inh: -1; HDAC3 inhib: 4; ATG4B inh: 6; HKDC1 inhibitor: 3

Results for Cc1cc(O)c(C(C)C)cc1C1(c2cc(C(C)C)c(O)cc2C)OC(=O)c2ccccc21 ?
LANA-H2A inh: 15*; AI-2 QS mod: 63; Bfl-1 A1 inh: -1; HDAC3 inhib: 1; ATG4B inh: 3; HKDC1 inhibitor: 3

What do the screens show for `CCOc1ccc(OCCCC(=O)N(CC)CC(=O)Nc2c(F)cccc2F)cc1`?
LANA-H2A inh: 36*; Bfl-1 A1 inh: 0; HDAC3 inhib: -4; ATG4B inh: 4; HKDC1 inhibitor: -3

What do the screens show for `OCCN(Cc1ccccc1)CC(O)COc1ccc2c(c1)OCO2` (stereo not given)?
LANA-H2A inh: 2; AI-2 QS mod: 3; Bfl-1 A1 inh: 0; HDAC3 inhib: -5; ATG4B inh: 1; HKDC1 inhibitor: -2

Assay outcomes as filed in PubChem BioAssay.
